In ChEMBL document CHEMBL3124927, “New C(4)- and C(1)-derivatives of furo[3,4-c]pyridine-3-ones and related compounds: evidence for site-specific inhibition of the constitutive proteasome and its immunoisoform” (Bioorg Med Chem Lett, 2014):
Active and inactive are the calls of the source. The calls are words filed in the database; no cut-off is given here.

Columns and labels:
Oryctolagus cuniculus [1] = organism: Oryctolagus cuniculus; experiment: Inhibition of 20s constitutive proteasome beta 5 subunit chymotrypsin-like activity in rabbit erythrocytes using Suc-LLVY-AMC as substrate at 50 uM incubated for 15 mins prior to substrate addition measured after 45 mins by fluorescence assay relative to control; format: cell-based
Summary of the method: (§1)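 Purified rabbit erythrocyte constitutive 20S fraction, 0.27 nM enzyme, pre-incubated 15 min with or without inhibitor before substrate addition. Buffer pH 7.5: 20 mM Tris, 1 mM DTT, 10% glycerol, 0.02% (w/v) SDS. Fluorescence read-out. IC50 is from a percent inhibition versus concentration plot, fitted with a Hill-type equation.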

[2] = Inhibition of 20s constitutive proteasome beta 2 subunit trypsin-like activity in rabbit erythrocytes using Boc-LRR-AMC as substrate incubated for 15 mins prior to substrate addition measured after 45 mins by fluorescence assay; format: cell-based, Oryctolagus cuniculus
Summary of the method: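 Purified rabbit erythrocyte constitutive 20S fraction, 0.27 nM enzyme, pre-incubated 15 min with or without inhibitor, then Boc-LRR-AMC added. Buffer at pH 7.5. Fluorescence read-out. IC50 is from a plot of percent inhibition against inhibitor concentration, Hill-equation fit.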

Oryctolagus cuniculus [3] = organism: Oryctolagus cuniculus; experiment: Inhibition of 20s constitutive proteasome beta 1 subunit caspase-like activity in rabbit erythrocytes using Z-LLE-betaNA as substrate at 50 uM incubated for 15 mins prior to substrate addition measured after 45 mins by fluorescence assay relative to control; format: cell-based; summary of the method: as §1
Oryctolagus cuniculus [4] = organism: Oryctolagus cuniculus; experiment: Inhibition of 20s constitutive proteasome beta 1 subunit caspase-like activity in rabbit erythrocytes using Z-LLE-betaNA as substrate at 25 uM incubated for 15 mins prior to substrate addition measured after 45 mins by fluorescence assay relative to control; format: cell-based; summary of the method: as §1
[5] = biological target: Cathepsin B (Homo sapiens) (UniProt P07858); experiment: Inhibition of human cathepsin B using Z-RR-AMC as substrate by fluorescence assay
Summary of the method: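 Human cathepsin B fraction, Z-RR-AMC substrate, at 37 °C in 352 mM KH2PO4, 48 mM Na2HPO4, 1 mM EDTA, 1 mM DTT, pH 6. Fluorescence read-out. IC50 is from percent inhibition versus inhibitor concentration.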

[6] = Inhibition of 20s constitutive proteasome beta 5 subunit chymotrypsin-like activity in rabbit erythrocytes using Suc-LLVY-AMC as substrate incubated for 15 mins prior to substrate addition measured after 45 mins by fluorescence assay; format: cell-based, Oryctolagus cuniculus; summary of the method: as §1
[7] = biological target: T1, Calpain-1 catalytic subunit (Homo sapiens) (UniProt P07384); experiment: Inhibition of human calpain-1 using Suc-LLVY-AMC as substrate by fluorescence assay
T1 sequence (whole entry): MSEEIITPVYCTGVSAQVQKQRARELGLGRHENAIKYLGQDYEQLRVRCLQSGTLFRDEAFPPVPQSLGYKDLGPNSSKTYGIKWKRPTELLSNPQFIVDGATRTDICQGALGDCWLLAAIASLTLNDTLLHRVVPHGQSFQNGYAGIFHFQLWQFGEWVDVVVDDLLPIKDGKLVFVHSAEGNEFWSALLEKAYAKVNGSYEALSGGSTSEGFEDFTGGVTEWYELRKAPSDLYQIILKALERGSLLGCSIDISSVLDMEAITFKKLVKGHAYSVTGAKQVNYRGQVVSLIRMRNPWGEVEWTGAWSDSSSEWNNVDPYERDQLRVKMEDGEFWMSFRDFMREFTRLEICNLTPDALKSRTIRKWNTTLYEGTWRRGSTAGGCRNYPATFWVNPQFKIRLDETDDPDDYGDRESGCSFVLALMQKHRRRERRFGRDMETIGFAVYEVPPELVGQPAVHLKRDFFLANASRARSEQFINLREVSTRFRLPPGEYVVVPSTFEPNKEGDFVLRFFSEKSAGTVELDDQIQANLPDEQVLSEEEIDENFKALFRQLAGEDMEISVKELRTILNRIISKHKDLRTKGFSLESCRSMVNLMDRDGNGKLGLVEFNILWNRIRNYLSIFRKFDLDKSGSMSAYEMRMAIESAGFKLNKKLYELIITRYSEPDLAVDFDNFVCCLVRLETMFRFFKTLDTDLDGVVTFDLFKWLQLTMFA
Summary of the method: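 Human calpain I fraction, Suc-LLVY-AMC substrate, at 25 °C in 50 mM Tris, 10 mM DTT with CaCl2, pH 7.2. Fluorescence read-out. IC50 is from percent inhibition versus inhibitor concentration.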

[8] = biological target: T2, Proteasome Macropain subunit MB1 (Homo sapiens) (UniProt P28074); experiment: Inhibition of 20s immunoproteasome beta 5 subunit chymotrypsin-like activity in human blood monocytes using Suc-LLVY-AMC as substrate at 100 uM preincubated for 2 mins followed by substrate addition by fluorescence assay; format: cell-based
T2 sequence (whole entry): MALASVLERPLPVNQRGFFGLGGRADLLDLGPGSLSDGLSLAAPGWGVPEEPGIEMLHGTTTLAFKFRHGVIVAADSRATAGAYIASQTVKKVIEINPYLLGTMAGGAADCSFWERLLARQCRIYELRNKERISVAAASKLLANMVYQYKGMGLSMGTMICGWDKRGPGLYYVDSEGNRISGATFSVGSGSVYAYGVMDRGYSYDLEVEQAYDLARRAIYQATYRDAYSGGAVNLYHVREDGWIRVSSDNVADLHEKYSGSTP
Summary of the method: (§2)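 Purified immunoproteasome 20S fraction, run like the constitutive assay but with a 2-min pre-incubation with inhibitor before adding the respective substrate. Fluorescence read-out. IC50 is from percent inhibition versus concentration, fitted with a Hill-number equation.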

[9] = biological target: T3, Proteasome component C5 (Homo sapiens) (UniProt P20618); experiment: Inhibition of 20s immunoproteasome beta 1 subunit caspase-like activity in human blood monocytes using Z-LLE-betaNA as substrate at 100 uM preincubated for 2 mins followed by substrate addition by fluorescence assay; format: cell-based; summary of the method: as §2
T3 sequence (whole entry): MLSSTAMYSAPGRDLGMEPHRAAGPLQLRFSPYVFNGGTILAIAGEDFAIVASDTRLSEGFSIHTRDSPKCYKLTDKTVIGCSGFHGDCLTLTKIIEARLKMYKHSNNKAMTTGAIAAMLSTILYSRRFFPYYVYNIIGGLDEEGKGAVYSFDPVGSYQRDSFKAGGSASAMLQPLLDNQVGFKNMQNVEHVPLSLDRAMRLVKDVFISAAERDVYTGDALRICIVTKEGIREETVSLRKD

HeLa = experiment: Cytotoxicity against human HeLa cells assessed as decrease cell attachment after 18 to 72 hrs by XTT assay; format: cell-based
Summary of the method: (§3)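 HeLa cells seeded and handled as for the in-cell proteasome assay, then exposed to inhibitor for 18 or 72 h. Viability read as XTT reduction to formazan by mitochondrial dehydrogenases: 3 h with 1 mg/mL XTT, absorbance at 485 nm.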

[10] = biological target: Proteasome Macropain subunit (Homo sapiens) (UniProt P49721); experiment: Inhibition of 20s immunoproteasome beta 2 subunit trypsin-like activity in human blood monocytes using Boc-LRR-AMC as substrate at 100 to 2000 nM preincubated for 2 mins followed by substrate addition by fluorescence assay; format: cell-based; summary of the method: as §2
Chain of Proteasome Macropain subunit (Homo sapiens) (P49721 whole entry): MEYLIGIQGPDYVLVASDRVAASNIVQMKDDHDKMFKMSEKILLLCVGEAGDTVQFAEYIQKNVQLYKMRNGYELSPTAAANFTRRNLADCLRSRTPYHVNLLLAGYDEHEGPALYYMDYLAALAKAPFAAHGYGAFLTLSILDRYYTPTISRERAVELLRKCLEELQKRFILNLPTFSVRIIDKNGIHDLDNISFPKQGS

[11] = biological target: T2, Proteasome Macropain subunit MB1 (Homo sapiens); experiment: Inhibition of 20s immunoproteasome beta 5 subunit chymotrypsin-like activity in human blood monocytes using Suc-LLVY-AMC as substrate at 100 to 2000 nM preincubated for 2 mins followed by substrate addition by fluorescence assay; format: cell-based; summary of the method: as §2
[12] = tested on: mitochondrial dehydrogenase activity (cytotoxicity readout); experiment: Cytotoxicity against human HeLa cells assessed as inhibition of mitochondrial dehydrogenase activity at 50 uM after 18 to 72 hrs by XTT assay relative to control; format: cell-based; conditions: read-out: INH; summary of the method: as §3

## CCN(CC)CC(O)Cn1cnc2sc(-c3ccccc3)cc2c1=O (configuration not stated)
Oryctolagus cuniculus [1]
  inhibition: 36%
[2]; read-out: IC50
  IC50: 19.4 µM
Oryctolagus cuniculus [3]
  inhibition: 25%

## CC1(C)OC(=O)c2c1ccnc2Nc1ccc(S(N)(=O)=O)cc1
Oryctolagus cuniculus [4]
  inhibition: inactive
[5]
  inhibition: inactive
[2]
  IC50: Not Active
[6]
  IC50: Not Active
[7]
  inhibition: inactive

## O=c1c2cc(-c3ccccc3)sc2ncn1CCc1ccc(Cl)cc1
[8]
  inhibition: inactive
[2]; read-out: IC50
  IC50: 9.9 µM
[9]
  inhibition: inactive

## CC1(C)OC(=O)c2c1ccnc2NCc1ccccc1
[5]
  inhibition: inactive
HeLa
  Activity: Toxic
[10]
  inhibition: inactive
[11]
  inhibition: inactive
[7]
  inhibition: inactive
[12]
  cytotoxicity at 50 µM: 35%
